Source: ChEMBL document CHEMBL1148008, “Antimicrobial and cytotoxic activity of agelasine and agelasimine analogs” (Bioorg Med Chem, 2007)
Values after ≈ are worked out from the molar mass of the structure shown.

What was measured:
[1] = test system: Mycobacterium tuberculosis; assay: Antimicrobial activity against Mycobacterium tuberculosis at 6.25 ug/mL after 20 hrs by broth microdilution method; format: functional
Staphylococcus aureus = assay: Antibacterial activity against Staphylococcus aureus ATCC 25923 after 20 hrs by broth microdilution method; format: functional
In short: (§1)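 Strains grown 24 h at 35 °C on tryptone-soya agar. Colonies suspended in saline to 0.5 McFarland, then diluted 1:10 in Mueller-Hinton broth (~10⁷ CFU/mL). Inoculum added to twofold dilutions in broth (final 0.125–32 µg/mL) in triplicate. Incubated aerobically at 35 °C for 20 h. MIC is the lowest concentration giving complete growth inhibition. Repeated at least once; gentamycin/streptomycin served as QC.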

Escherichia coli = assay: Antibacterial activity against Escherichia coli ATCC 25922 after 20 hrs by broth microdilution method; format: functional; details: ATCC 25922, 20 h; in short: as §1
U-937/GTB = assay: Cytotoxicity against U937 GTB cells; format: functional, cell-based; details: Homo sapiens
In short: (§2)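 Fluorometric microculture cytotoxicity assay (FMCA) read-out; IC50 values reported.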

[2] = Cytotoxicity against RPMI 8226/s cells; format: functional, cell-based; details: Homo sapiens, RPMI8226/S; in short: as §2
[3] = Cytotoxicity against CEM/s cells; format: functional, cell-based; details: Homo sapiens; in short: as §2
ACHN = assay: Cytotoxicity against ACHN cells; format: functional, cell-based; details: Homo sapiens; in short: as §2
[4] = test system: Mycobacterium tuberculosis; assay: Antimicrobial activity against Mycobacterium tuberculosis after 20 hrs by broth microdilution method; format: functional

Row | Molecule | inhibition at 6.25 µg/mL [1] | MIC (Staphylococcus aureus; ATCC 25923, 20 h) | MIC (Escherichia coli) | IC50 (U-937/GTB) | IC50 [2] | IC50 [3] | IC50 (ACHN) | MIC [4] | MIC (Staphylococcus aureus)
1 | Cn1cc[n+](Cc2ccccc2)c1 | 19% |  |  |  |  |  |  |  | 
2 | Cn1c[n+](Cc2ccccc2)c2/c(=N/OC(C)(C)C)[nH]cnc21 | 53% |  |  |  |  |  |  |  | 
3 | CC(C)=CCC/C(C)=C/CC/C(C)=C/CC/C(C)=C/Cn1cnc2ncnc(Cl)c21 | 33% | > 32 µg/mL | > 32 µg/mL | 5.07 µM | 5.2 µM | 6.79 µM | 6.75 µM |  | 
4 | CO/N=c1\[nH]cnc2c1[n+](C/C=C(\C)CC/C=C(\C)CC/C=C(\C)CCC=C(C)C)cn2Cc1ccccc1 | 99% | > 32 µg/mL | > 32 µg/mL | 1.07 µM | 1.04 µM | 2.24 µM | 3.4 µM | 1.56 µg/mL | 
5 | CC(C)=CCC/C(C)=C/CC/C(C)=C/CC/C(C)=C/C[n+]1cnc2c(ncn2C)c1N.[Br-] | 72% | 8 µg/mL | > 32 µg/mL | 39.4 µM | 18.6 µM | 20.8 µM | > 80 µM |  | 
6 | CC(C)=CCC/C(C)=C/CC/C(C)=C/CC/C(C)=C/Cn1cnc2nc[nH]/c(=N\OCc3ccccc3)c21 | 40% | > 32 µg/mL | > 32 µg/mL | 11.2 µM | 10.9 µM | 20.4 µM | 27.4 µM |  | 
7 | CO[C@H]1/C=C/O[C@@]2(C)Oc3c(C)c(O)c4c(O)c(c(/C=N/N5CCN(C)CC5)c(O)c4c3C2=O)NC(=O)/C(C)=C\C=C\[C@H](C)[C@H](O)[C@@H](C)[C@@H](O)[C@@H](C)[C@H](OC(C)=O)[C@@H]1C [RIFAMPIN] |  |  |  |  |  |  |  | 0.25 µg/mL (≈ 0.304 µM) | 
8 | CO/N=c1\[nH]cnc2c1[n+](Cc1ccccc1)cn2C | 4% | > 32 µg/mL | > 32 µg/mL | > 80 µM | > 80 µM | > 80 µM | > 80 µM |  | 
9 | Cn1cnc(=N)c2c1ncn2Cc1ccccc1 | 0% |  |  |  |  |  |  |  | 
10 | CO/N=c1\[nH]cnc2c1[n+](C/C=C(\C)CC/C=C(\C)CC/C=C(\C)CCC=C(C)C)cn2CCC#N | 100% | 4 µg/mL | > 32 µg/mL | 3.33 µM | 3.96 µM | 5.36 µM | 11.4 µM | > 6.25 µg/mL | 
11 | CO/N=c1\[nH]cnc2ncn(C/C=C(\C)CC/C=C(\C)CC/C=C(\C)CCC=C(C)C)c12 | 74% | > 32 µg/mL | > 32 µg/mL | 3.31 µM | 3 µM | 5.69 µM | 18.1 µM |  | 
12 | CC(=O)O[C@H]1C(=O)[C@@]2(C)[C@H]([C@H](OC(=O)c3ccccc3)[C@]3(O)C[C@H](OC(=O)[C@H](O)[C@@H](NC(=O)c4ccccc4)c4ccccc4)C(C)=C1C3(C)C)[C@]1(OC(C)=O)CO[C@@H]1C[C@@H]2O [PACLITAXEL] |  |  |  | 0.0059 µM | 0.007 µM | 0.007 µM | 31.5 µM |  | 
13 | CC(C)=CCC/C(C)=C/CC/C(C)=C/C[n+]1cn(C)c2ncnc(N)c21.[Cl-] | 13% | > 32 µg/mL | > 32 µg/mL | > 80 µM | > 80 µM | > 80 µM | > 80 µM |  | 
14 | CO/N=c1\[nH]cnc2c1[n+](C/C=C(\C)CCCC(C)CCCC(C)CCCC(C)C)cn2C (stereo unspecified) | 56% | > 32 µg/mL | > 32 µg/mL | 5.4 µM | 3.75 µM | 7.92 µM | 16.9 µM |  | 
15 | Cn1c[n+](Cc2ccccc2)c2ccccc21 | 19% |  |  |  |  |  |  |  | 
16 | CO/N=c1\[nH]cnc2c1[n+](C/C=C(\C)CCC=C(C)C)cn2C |  | > 32 µg/mL | > 32 µg/mL | 17.5 µM | 18.4 µM | 27.4 µM | > 80 µM |  | 

Row | Molecule | inhibition at 6.25 µg/mL [1] | MIC (Staphylococcus aureus; ATCC 25923, 20 h) | MIC (Escherichia coli) | IC50 (U-937/GTB) | IC50 [2] | IC50 [3] | IC50 (ACHN) | MIC [4] | MIC (Staphylococcus aureus)
17 | Cn1c[n+](Cc2ccccc2)c2/c(=N/OCc3ccccc3)[nH]cnc21 | 0% |  |  |  |  |  |  |  | 
18 | CO/N=c1\[nH]cnc2c1[n+](C/C=C(\C)CC/C=C(\C)CC/C=C(\C)CCC=C(C)C)cn2C(c1ccccc1)c1ccccc1 | 99% | 8 µg/mL | > 32 µg/mL | 1.97 µM | 2.6 µM | 3.54 µM | 4.75 µM | 3.13 µg/mL | 
19 | C/C(=C\C[n+]1cn(C)c2nc[nH]/c(=N\OCc3ccccc3)c21)CCCC(C)CCCC(C)CCCC(C)C (stereo unspecified) | 72% | > 32 µg/mL | > 32 µg/mL | 10.8 µM | 7.07 µM | 6.3 µM | 20.5 µM |  | 
20 | Cn1cnc2c(N)[n+](Cc3ccccc3)cnc21.[Br-] | 0% | > 32 µg/mL | > 32 µg/mL |  |  |  |  |  | 
21 | GENTAMICIN |  |  |  |  |  |  |  |  | 0.1 µg/mL
22 | C=CC[n+]1cn(C)c2nc[nH]/c(=N\OC)c21 |  | > 32 µg/mL | > 32 µg/mL | > 80 µM | > 80 µM | > 80 µM | > 80 µM |  | 
23 | CO/N=c1\[nH]cnc2c1[n+](C/C=C(\C)CC/C=C(\C)CCC1CCCCC1)cn2C |  | 6 µg/mL | 16 µg/mL |  |  |  |  |  | 
24 | C/C(=C\C[n+]1cn(C)c2ncnc(N)c21)CCCC(C)CCCC(C)CCCC(C)C (stereo unspecified) | 99% | 4 µg/mL | > 32 µg/mL | 3.18 µM | 2.41 µM | 5.82 µM | 11.3 µM | 6.25 µg/mL | 
25 | C=CCn1c[n+](C/C=C(\C)CC/C=C(\C)CC/C=C(\C)CCC=C(C)C)c2/c(=N/OC)[nH]cnc21 | 100% | > 32 µg/mL | > 32 µg/mL | 1.39 µM | 1.25 µM | 2.94 µM | 4.61 µM | 3.13 µg/mL | 
26 | COc1cccc2c1C(=O)c1c(O)c3c(c(O)c1C2=O)C[C@@](O)(C(=O)CO)C[C@@H]3O[C@H]1C[C@H](N)[C@H](O)[C@H](C)O1 [DOXORUBICIN] |  |  |  | 0.11 µM | 0.13 µM | 0.18 µM | 14.2 µM |  | 
27 | C/N=c1\ncn(C)c2ncn(C/C=C(\C)CC/C=C(\C)CC/C=C(\C)CCC=C(C)C)c12 | 94% | 3 µg/mL (≈ 6.89 µM) | 16 µg/mL (≈ 36.7 µM) | > 80 µM | > 80 µM | > 80 µM | > 80 µM | 3.13 µg/mL (≈ 7.18 µM) | 
28 | CC(C)=CCC/C(C)=C\CC/C(C)=C/C[n+]1cn(C)c2ncnc(N)c21.[Cl-] | 8% | 32 µg/mL | > 32 µg/mL |  |  |  |  |  | 
29 | CC(C)=CCC/C(C)=C/CC/C(C)=C/CC/C(C)=C/Cn1cnc2c1C(=N)NCN2C | 99% | 8 µg/mL (≈ 18.9 µM) | 16 µg/mL (≈ 37.8 µM) | > 80 µM | 18.2 µM | 21.7 µM | > 80 µM |  | 
30 | CO/N=c1\[nH]cnc2c1[n+](C/C=C(\C)CC/C=C(\C)CC/C=C(\C)CCC=C(C)C)cn2C(C)C | 100% |  |  | 1.1 µM | 0.886 µM | 2.05 µM | 2.45 µM | 1.56 µg/mL | 
31 | CC(C)=CCC/C(C)=C/CC/C(C)=C/CC/C(C)=C/C[n+]1cn(C(c2ccccc2)c2ccccc2)c2nc[nH]/c(=N\OCc3ccccc3)c21 | 78% | 8 µg/mL | > 32 µg/mL | 4.24 µM | 59 µM | 9.11 µM | 17.2 µM |  | 
32 | CC(C)=CCC/C(C)=C/CC/C(C)=C/CC/C(C)=C/C[n+]1cn(CCC#N)c2nc[nH]/c(=N\OCc3ccccc3)c21 | 86% | > 32 µg/mL | > 32 µg/mL | 24.2 µM | 9.46 µM | 19.1 µM | 38.9 µM |  | 
